Measurements published in ChEMBL document CHEMBL1125209, “Boc-CCK-4 derivatives containing side-chain ureas as potent and selective CCK-a receptor agonists” (J Med Chem, 1991).
*1 amine or outer side, *2 acyl side, *3 side chain or, on linkers, in order; H or OH if unused. Where a SMILES comes first, the peptide text is derived from it. Side-chain parts run from the residue outwards. [ ]: non-standard residue; d: D form. The star is where a group is joined. NH(2,6-Me2-phenyl) = Cc1cccc(C)c1N*; NH(3-Cl-phenyl) = Clc1cccc(N*)c1; NH(4-Cl-phenyl) = Clc1ccc(N*)cc1; NH(4-Me-phenyl) = Cc1ccc(N*)cc1; NH(2-Me-phenyl) = Cc1ccccc1N*; hLys = NCCCCC[C@H](N)C(=O)O; NH(2-ClPh) = Clc1ccccc1N*; X9 = FC(F)(F)c1cccc(N*)c1; Boc = CC(C)(C)OC(=O)*; CO = O=C([*:1])[*:2]; NHBn = c1ccc(CN*)cc1; X10 = Brc1ccccc1N*; X5 = Cc1cccc(N*)c1; X6 = COc1ccccc1N*

Assays:
[1] = biological target: T1, Cholecystokinin receptor type A (Cavia porcellus, UniProt Q63931); test: Binding affinity for Cholecystokinin type A receptor in guinea pig pancreas by using [125I]BH-CCK-8 as radioligand
T1 sequence (Q63931 whole entry): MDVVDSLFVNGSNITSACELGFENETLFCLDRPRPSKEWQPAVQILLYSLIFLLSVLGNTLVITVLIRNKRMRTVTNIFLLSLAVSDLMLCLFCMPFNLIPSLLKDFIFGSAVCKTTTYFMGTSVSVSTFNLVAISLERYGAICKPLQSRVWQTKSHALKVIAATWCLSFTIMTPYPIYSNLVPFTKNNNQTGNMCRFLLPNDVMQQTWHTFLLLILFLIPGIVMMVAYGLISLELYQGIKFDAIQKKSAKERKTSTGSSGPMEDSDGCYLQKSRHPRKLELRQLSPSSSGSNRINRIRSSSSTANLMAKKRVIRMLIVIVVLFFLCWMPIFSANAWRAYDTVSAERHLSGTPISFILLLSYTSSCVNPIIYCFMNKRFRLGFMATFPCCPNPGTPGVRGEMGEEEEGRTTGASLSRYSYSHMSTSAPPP

[2] = organism: Cavia porcellus; test: Effective concentration for hydrolysis of phosphoinositide in guinea pig pancreatic Acini; assay type: functional
Summary of the method: (§1)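 Guinea pig pancreatic acini, phosphoinositide hydrolysis. […] Efficacy is expressed as % of the maximal response elicited by CCK-8. Each determination was run in duplicate with <5% sample variability. Means ±SE are given for three or more determinations.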

[3] = organism: Cavia porcellus; test: Percentage response in phosphoinositide hydrolysis relative to maximal response elicited by CCK-8 in guinea pig pancreatic acini; assay type: functional; summary of the method: as §1
[4] = organism: Cavia porcellus; test: The compound was tested for effective concentration for amylase release in guinea pig pancreatic Acini; assay type: functional
Summary of the method: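 Amylase release from guinea pig pancreatic acini. […] Each determination was run in duplicate with <5% sample variability. Means ±SE are given where there were three or more determinations.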

| EC50 [2] [nM] | Compound | IC50 [1] [nM] | Max response [3] [%] | EC50 [4] [nM] |
| --- | --- | --- | --- | --- |
| 910 | Cc1cccc(C)c1NC(=O)NCCCC[C@H](NC(=O)[C@H](Cc1c[nH]c2ccccc12)NC(=O)OC(C)(C)C)C(=O)N[C@@H](CC(=O)O)C(=O)N[C@@H](Cc1ccccc1)C(N)=O (Boc-WK([CO-NH(2,6-Me2-phenyl)])DF-NH2) | 800 | 40 | – |
| 4.6 | CC(C)(C)OC(=O)N[C@@H](Cc1c[nH]c2ccccc12)C(=O)N[C@@H](CCCCNC(=O)Nc1ccccc1Cl)C(=O)N[C@@H](CC(=O)O)C(=O)N[C@@H](Cc1ccccc1)C(N)=O (Boc-WK([CO-NH(2-ClPh)])DF-NH2) | – | 91 | – |
| 12 | Cc1ccccc1NC(=O)NCCCC[C@H](NC(=O)[C@H](Cc1c[nH]c2ccccc12)NC(=O)OC(C)(C)C)C(=O)N[C@@H](CC(=O)O)C(=O)N[C@@H](Cc1ccccc1)C(N)=O (Boc-WK([CO-NH(2-Me-phenyl)])DF-NH2) | – | 101 | – |
| 140 | Cc1ccc(NC(=O)NCCCC[C@H](NC(=O)[C@H](Cc2c[nH]c3ccccc23)NC(=O)OC(C)(C)C)C(=O)N[C@@H](CC(=O)O)C(=O)N[C@@H](Cc2ccccc2)C(N)=O)cc1 (Boc-WK([CO-NH(4-Me-phenyl)])DF-NH2) | – | 91 | – |
| 51 | Cc1cccc(NC(=O)NCCCC[C@H](NC(=O)[C@H](Cc2c[nH]c3ccccc23)NC(=O)OC(C)(C)C)C(=O)N[C@@H](CC(=O)O)C(=O)N[C@@H](Cc2ccccc2)C(N)=O)c1 (Boc-WK([CO-X5])DF-NH2) | – | 95 | – |
| 8.4 | COc1ccccc1NC(=O)NCCCC[C@H](NC(=O)[C@H](Cc1c[nH]c2ccccc12)NC(=O)OC(C)(C)C)C(=O)N[C@@H](CC(=O)O)C(=O)N[C@@H](Cc1ccccc1)C(N)=O (Boc-WK([CO-X6])DF-NH2) | – | 100 | – |

Further lines, the molecule ahead of its results:

| Compound | EC50 [2] [nM] | IC50 [1] [nM] | Max response [3] [%] | EC50 [4] [nM] |
| --- | --- | --- | --- | --- |
| CC(C)(C)OC(=O)N[C@@H](Cc1c[nH]c2ccccc12)C(=O)N[C@@H](CCCC/N=C(\S)Nc1ccc(Cl)cc1)C(=O)N[C@@H](CC(=O)O)C(=O)N[C@@H](Cc1ccccc1)C(N)=O | – | 270 | – | – |
| CC(C)(C)OC(=O)N[C@@H](Cc1c[nH]c2ccccc12)C(=O)N[C@@H](CCCCNC(=O)Nc1cccc(Cl)c1)C(=O)N[C@@H](CC(=O)O)C(=O)N[C@@H](Cc1ccccc1)C(N)=O (Boc-WK([CO-NH(3-Cl-phenyl)])DF-NH2) | – | 51 | 93 | 4.4 |
| CC(C)(C)OC(=O)N[C@@H](Cc1c[nH]c2ccccc12)C(=O)N[C@@H](CCCCNC(=O)Nc1ccc(Cl)cc1)C(=O)N[C@@H](CC(=O)O)C(=O)N[C@@H](Cc1ccccc1)C(N)=O (Boc-WK([CO-NH(4-Cl-phenyl)])DF-NH2) | – | 60 | 91 | 9.6 |
| CC(C)(C)OC(=O)N[C@@H](Cc1c[nH]c2ccccc12)C(=O)N[C@@H](CCCCNC(=O)NCc1ccccc1)C(=O)N[C@@H](CC(=O)O)C(=O)N[C@@H](Cc1ccccc1)C(N)=O (Boc-WK([CO-NHBn])DF-NH2) | – | 230 | – | – |
| CC(C)(C)OC(=O)N[C@@H](Cc1c[nH]c2ccccc12)C(=O)N[C@@H](CCCCNC(=O)Nc1cccc(C(F)(F)F)c1)C(=O)N[C@@H](CC(=O)O)C(=O)N[C@@H](Cc1ccccc1)C(N)=O (Boc-WK([CO-X9])DF-NH2) | – | 59 | – | – |
| CC(C)(C)OC(=O)N[C@@H](Cc1c[nH]c2ccccc12)C(=O)N[C@@H](CCCCNC(=O)Nc1ccccc1Br)C(=O)N[C@@H](CC(=O)O)C(=O)N[C@@H](Cc1ccccc1)C(N)=O (Boc-WK([CO-X10])DF-NH2) | – | 3.6 | – | – |
| Cc1ccccc1NC(=O)NCCCCC[C@H](NC(=O)[C@H](Cc1c[nH]c2ccccc12)NC(=O)OC(C)(C)C)C(=O)N[C@@H](CC(=O)O)C(=O)N[C@@H](Cc1ccccc1)C(N)=O (Boc-W[hLys]([CO-NH(2-Me-phenyl)])DF-NH2) | – | 93 | 83 | 12 |
| CSCC[C@H](NC(=O)[C@H](Cc1ccc(OS(=O)(=O)O)cc1)NC(=O)[C@@H](N)CC(=O)O)C(=O)NCC(=O)N[C@@H](Cc1c[nH]c2ccccc12)C(=O)N[C@@H](CCSC)C(=O)N[C@@H](CC(=O)O)C(=O)N[C@@H](Cc1ccccc1)C(N)=O [SINCALIDE] | 1.2 | – | – | 0.47 |
